Entries after “also recorded” stand apart in the source; their conditions may differ. Like-named read-outs stand apart in the source and are kept apart here.
Legend:
[1] = test system: T. vaginalis; settings: cited from earlier work
[2] = test system: T. vaginalis trophozoites of the metronidazole-sensitive strain G3; assay: Resorufin-based drug sensitivity assay; type: cell-based, Trichomonas vaginalis; settings: for EC50: Trichomonas vaginalis
[3] = test system: Human Embryonic Kidney (HEK) cells; assay: Toxicity against Human Embryonic Kidney; type: cell-based; settings: for S.I. (Selectivity Index): HEK versus T. vaginalis
[4] = mouse models of Chagas' disease; cited from earlier work
[5] = test system: T. vaginalis; assay: Fluorescence microscopy; type: cell-based, Trichomonas vaginalis; settings: 2×EC50
Summary of the method: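 Samples from the growth-curve cultures, taken at 8-h intervals, were centrifuged twice at 2600 × g for 10 min at 4 °C, with a PBS pH 7.4 wash in between. Cells were air-dried 30 min on poly-L-lysine slides, fixed 15 min in 4% paraformaldehyde/PBS, washed, and mounted in antifade medium with DAPI. Nuclear volumes were measured from Z-stacks. Cultures were passaged at 24 h to 1.32×10^5 cells/mL.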

[6] = test system: T. foetus strain D1; assay: In vitro activity against T. foetus; type: cell-based, Tritrichomonas foetus
[7] = test system: T. vaginalis strain F1623; assay: In vitro activity against T. vaginalis F1623; type: cell-based, Trichomonas vaginalis; settings: T. vaginalis strain F1623, same assay as T. foetus
[8] = test system: T. foetus D1 trophozoites; assay: Murine model of vaginal trichomonad infection; type: in vivo, BALB/c mice
Summary of the method: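 Freshly weaned (21–24 days) female BALB/c mice were infected intravaginally with 10^6 mid-log T. foetus D1 trophozoites in 5 µL growth medium. One day later they received five doses over three days (1 on day 1, 2 on each of days 2 and 3). Doses were either oral gavage of 25 mg/kg per dose as a suspension in 1% hypromellose, 50 µL, or intravaginal 50 µg in 5 µL; controls received solvent. Live trophozoites in 30 µL PBS vaginal washes were counted in a chamber on day 4.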

[9] = test system: T. vaginalis trophozoites; assay: Growth curve assay; type: cell-based, Trichomonas vaginalis; settings: 2×EC50, continuous exposure 56 h, passage after 24 h
[10] = read-out: EC50 T. vaginalis, resorufin assay, 24 h + 2 h, 2% O2/98% N2, average of at least 3 independent determinations and SD
[11] = Homo sapiens, HEK293, read-out: EC50 HEK
[12] = read-out: EC50 HEK, HEK cells, average of at least 3 independent determinations and SD

For 2-F, 2’-deoxyadenosine, the antitrichomonal activity [1] is given as about 100 nM.
In the case of 2’-F,2’-deoxyadenosine, the antitrichomonal efficacy [1] is given as “substantial antitrichomonal efficacy”.
For `Nc1ncnc2c1ncn2[C@@H]1O[C@H](CO)[C@@H](O)[C@@H]1F` [2’-deoxy-2’-fluoroarabinoadenosine], the antitrichomonal efficacy [1] is given as “substantial antitrichomonal efficacy”.
For `Nc1nc(F)nc2nc[nH]c12` [Compound 2-F-adenine, 2-F-adenine], the antitrichomonal activity [1] is given as about 100 nM.
In the case of `Nc1ncnc2c1c(-c1ccc(Cl)c(Cl)c1)cn2[C@@H]1O[C@H](CO)[C@@H](O)[C@H]1O` [FH3147, 7-deaza,7-(3,4-dichlorophenyl)adenosine], the “in vitro anti-T. vaginalis activity (EC50) described in words” value (“in vitro anti-T. vaginalis activity” for short) [2] is reported as “double-digit nanomolar”, the EC50 [2, 10] is reported as 0.029 ± 0.003 µM and the “S.I. (Selectivity Index)” value [3] is reported as >10,000. It also gave an EC50 [3, 11] of over 200 µM.
In the case of `Nc1ncnc2c1c(-c1ccccc1F)cn2[C@@H]1O[C@H](CO)[C@@H](O)[C@H]1O` [FH7435], the EC50 [3, 12] is reported as over 200 µM.
Work on `Nc1ncnc2c1c(-c1cccc(Cl)c1)cn2[C@@H]1O[C@H](CO)[C@@H](O)[C@H]1O` [FH8459] yielded an EC50 [3, 12] of over 200 µM.
`Nc1ncnc2c1c(-c1cc(Cl)cc(Cl)c1)cn2[C@@H]1O[C@H](CO)[C@@H](O)[C@H]1O` [FH8460] gave an EC50 [3, 12] of over 200 µM.
In the case of `Nc1ncnc2c1c(-c1ccccc1)cn2[C@@H]1O[C@H](CO)C[C@H]1O` [FH8480], the “in vitro anti-T. vaginalis activity” value [2] is reported as “low micromolar”.
In the case of `Cc1ccc(-c2cn([C@@H]3O[C@H](CO)C[C@H]3O)c3ncnc(N)c23)cc1` [FH8481], the “in vitro anti-T. vaginalis activity” value [2] is reported as “low micromolar” and the EC50 [3, 12] is reported as over 200 µM.
Compound `COc1ccc(-c2cn([C@@H]3O[C@H](CO)C[C@H]3O)c3ncnc(N)c23)cc1` [FH8494] has an EC50 [3, 12] of over 200 µM.
For `Nc1ncnc2c1c(-c1ccc(Cl)cc1)cn2[C@@H]1O[C@H](CO)C[C@H]1O` [FH8512], the EC50 [3, 12] is given as over 200 µM and the “ill effects on the animals” value [4] is given as “without any apparent ill effects”.
Compound `Nc1ncnc2c1c(-c1ccc(Cl)c(Cl)c1)cn2[C@@H]1O[C@H](CO)C[C@H]1O` [FH8513] has an EC50 [3, 12] of over 200 µM.
`CC(C)c1ccc(-c2cn([C@@H]3O[C@H](CO)C[C@H]3O)c3ncnc(N)c23)cc1` [FH9574] showed an EC50 [3, 12] of 94 ± 9 µM.
Compound `Nc1ncnc2c1c(-c1ccc3ccccc3c1)cn2[C@@H]1O[C@H](CO)C[C@H]1O` [FH9575] has an EC50 [3, 12] of 44 ± 5 µM.
For `Nc1ncnc2c1c(-c1ccc(C(F)(F)F)cc1)cn2[C@@H]1O[C@H](CO)C[C@H]1O` [FH9576], the EC50 [3, 12] was 148 ± 22 µM and the “cell morphology / nuclei (DAPI)” value ([5]; 16 h continuous incubation) was “cells still looked normal at 16 h”.
For `Nc1ncnc2c1c(-c1ccc(OC(F)(F)F)cc1)cn2[C@@H]1O[C@H](CO)C[C@H]1O` [FH9577], the “cell morphology / nuclei (DAPI)” value ([5]; 16 h continuous incubation) was “looked healthy at 16 h” and the “cell morphology / nuclei (DAPI)” value ([5]; 24 h continuous incubation) was “clearly displayed multiple nuclei at 24 h”.
For `Nc1ncnc2c1c(-c1ccc(Cl)cc1Cl)cn2[C@@H]1O[C@H](CO)C[C@H]1O` [FH9581], the EC50 [3, 12] was over 200 µM.
Work on `Nc1ncnc2c1c(-c1ccc([N+](=O)[O-])cc1)cn2[C@@H]1O[C@H](CO)C[C@H]1O` [FH9582] yielded an EC50 [3, 12] of over 200 µM.
For `Nc1ncnc2c1c(-c1cccc(Cl)c1)cn2[C@@H]1O[C@H](CO)C[C@H]1O` [FH10641], the EC50 [3, 12] was over 200 µM.
`Cc1ccc(-c2cn([C@@H]3O[C@H](CO)C[C@H]3O)c3ncnc(N)c23)cc1Cl` [FH10644] gave an EC50 [3, 12] of 94 ± 9 µM.
`COc1ccc(-c2cn([C@@H]3O[C@H](CO)C[C@H]3O)c3ncnc(N)c23)cc1Cl` [FH10645] showed an EC50 [3, 12] of over 200 µM.
`CCc1ccc(-c2cn([C@@H]3O[C@H](CO)C[C@H]3O)c3ncnc(N)c23)cc1` [FH10647] showed an EC50 [3, 12] of 133 ± 2 µM.
For `Cc1cc(-c2cn([C@@H]3O[C@H](CO)C[C@H]3O)c3ncnc(N)c23)ccc1Cl` [FH10648], the EC50 [3, 12] was 146 ± 13 µM.
For `COc1cc(-c2cn([C@@H]3O[C@H](CO)C[C@H]3O)c3ncnc(N)c23)ccc1Cl` [FH10649], the EC50 [3, 12] was 178 ± 6 µM.
`Cc1ccc(-c2cn([C@@H]3O[C@H](CO)C[C@H]3O)c3ncnc(N)c23)cc1C` [FH10653] showed an EC50 [3, 12] of 168 ± 19 µM.
With `Nc1ncnc2c1c(C1CCCCC1)cn2C1OC(CO)CC1O` (stereo not drawn) [FH10669] the “in vitro anti-T. vaginalis activity” value [2] was “very weak activity”.
With `Nc1ncnc2c1c(-c1ccc(F)cc1)cn2[C@@H]1O[C@H](CO)C[C@H]1O` [FH10680] the “in vitro anti-T. vaginalis activity” value [2] was “low micromolar” and the EC50 [3, 12] was over 200 µM.
For `Nc1ncnc2c1c(-c1ccc(F)c(Cl)c1)cn2[C@@H]1O[C@H](CO)C[C@H]1O` [FH10681], the EC50 [3, 12] was over 200 µM.
Compound `Nc1ncnc2c1c(-c1ccc(F)c(F)c1)cn2[C@@H]1O[C@H](CO)C[C@H]1O` [FH10682] has an EC50 [3, 12] of over 200 µM.
Compound `Nc1ncnc2c1c(-c1ccc(Cl)c(F)c1)cn2[C@@H]1O[C@H](CO)C[C@H]1O` [FH10683] has an EC50 [3, 12] of 151 ± 1 µM.
In the case of `Nc1ncnc2c1c(-c1ccc(C(F)(F)F)cc1)cn2[C@@H]1O[C@H](CO)[C@@H](O)[C@H]1O` [FH11704], the EC50 [3, 12] is reported as over 200 µM.
With `Cc1ccc(-c2cn([C@@H]3O[C@H](CO)[C@@H](O)[C@H]3O)c3ncnc(N)c23)cc1C` [FH13820] the EC50 [3, 12] was over 200 µM.
For `Nc1ncnc2c1c(-c1ccc(F)cc1)cn2[C@@H]1O[C@H](CO)[C@@H](O)[C@H]1O` [MS1001], the EC50 [3, 12] was over 200 µM.
With `Nc1ncnc2c1c(-c1ccccc1)cn2[C@@H]1O[C@H](CO)[C@@H](O)[C@H]1O` [TH1004, 7-deaza-7-phenyladenosine] the EC50 [2, 10] was 0.44 ± 0.059 µM, the “S.I. (Selectivity Index)” value [3] was over 465 and the EC50 [3, 11] was over 200 µM. For the same compound, the “cell morphology / nuclei (DAPI)” value ([5]; 24 h continuous incubation) was “the cell membrane appears to be disintegrating and multiple nuclei are present in some cells”.
For `Cc1ccc(-c2cn([C@@H]3O[C@H](CO)[C@@H](O)[C@H]3O)c3ncnc(N)c23)cc1` [TH1011], the “in vitro anti-T. vaginalis activity” value [2] was “double-digit nanomolar” and the EC50 [3, 12] was over 200 µM.
With `Nc1ncnc2c1c(-c1ccc(Cl)cc1)cn2[C@@H]1O[C@H](CO)[C@@H](O)[C@H]1O` [TH1012] the “in vitro anti-T. vaginalis activity” value [2] was “double-digit nanomolar”, the EC50 [3, 12] was over 200 µM and the EC50 [6] was 13.9 µM. The EC50 [7] was 0.18 µM, the “adverse effects during the treatment period” value ([8]; oral 5×25 mg/kg or topical 1%, 25 mg/kg) was “No adverse effects were observed; also recorded: without any apparent ill effects” and the “effect on infection (live trophozoites in vaginal washes on day 4)” value ([8]; topical intravaginal, 1% (50 μg per dose), five doses over three days) was “almost complete eradication of the infection; also recorded: almost completely eradicated the T. foetus infection; also recorded: strongly inhibited T. foetus infection in mice”. The “cell morphology / nuclei (DAPI)” value ([5]; 24 h continuous incubation) was “displayed multiple nuclei at 24 h” and the “ill effects on the animals” value [4] was “without any apparent ill effects”.
With `COc1ccc(-c2cn([C@@H]3O[C@H](CO)[C@@H](O)[C@H]3O)c3ncnc(N)c23)cc1` [TH1013] the EC50 [3, 12] was over 200 µM.
In the case of `Nc1ncnc2c1ncn2[C@@H]1O[C@H](CO)[C@@H](O)[C@@H]1O` [adenine arabinoside], the antitrichomonal efficacy [1] is given as “substantial antitrichomonal efficacy”.
Compound `Cc1ncc([N+](=O)[O-])n1CCO` [metronidazole, reference compound] has an EC50 ([2]; BD pouch bags incubation, n=16) of 0.26 ± 0.02 µM, an EC50 ([2]; confirmation experiments, n=9, unit inferred) of 0.53 ± 0.1 µM and an EC50 ([2]; in-pod incubation, n=16) of 0.28 ± 0.02 µM. The EC50 ([2]; introduction, hit criterion) was about 0.3 µM and the “effect on T. vaginalis growth” value [9] was “managed a modest amount of growth before arrest and population decline”.
